Measured values taken from PubChem BioAssay AID463169 (The Scripps Research Institute Molecular Screening Center, 2010).

Target: Wee1-like protein kinase (Homo sapiens) (UniProt P30291)
Assay: blockers of Wee1 turnover via luciferase fusion stabilization, late-stage follow-up, cell-based, HeLa, luminescence, powder samples (AID 463169)
Conditions: at 0.1 µM, hits give high values
Procedure, shortened: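 Test system: HeLa cells transiently transfected with Wee1-luciferase fusion plasmid. Compound: one dose, 0.1 µM nominal. Read-out: average fold change in luminescence relative to DMSO-treated cells. Measured by: luciferase luminescence. Incubation: transfection 48 h before assay, compound exposure 20 h at 37 °C. Repeats: four replicates. Controls: DMSO vehicle-treated cells as reference.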

Sequence of Wee1-like protein kinase (Homo sapiens) (P30291 whole entry K328M, the tested form may be a part): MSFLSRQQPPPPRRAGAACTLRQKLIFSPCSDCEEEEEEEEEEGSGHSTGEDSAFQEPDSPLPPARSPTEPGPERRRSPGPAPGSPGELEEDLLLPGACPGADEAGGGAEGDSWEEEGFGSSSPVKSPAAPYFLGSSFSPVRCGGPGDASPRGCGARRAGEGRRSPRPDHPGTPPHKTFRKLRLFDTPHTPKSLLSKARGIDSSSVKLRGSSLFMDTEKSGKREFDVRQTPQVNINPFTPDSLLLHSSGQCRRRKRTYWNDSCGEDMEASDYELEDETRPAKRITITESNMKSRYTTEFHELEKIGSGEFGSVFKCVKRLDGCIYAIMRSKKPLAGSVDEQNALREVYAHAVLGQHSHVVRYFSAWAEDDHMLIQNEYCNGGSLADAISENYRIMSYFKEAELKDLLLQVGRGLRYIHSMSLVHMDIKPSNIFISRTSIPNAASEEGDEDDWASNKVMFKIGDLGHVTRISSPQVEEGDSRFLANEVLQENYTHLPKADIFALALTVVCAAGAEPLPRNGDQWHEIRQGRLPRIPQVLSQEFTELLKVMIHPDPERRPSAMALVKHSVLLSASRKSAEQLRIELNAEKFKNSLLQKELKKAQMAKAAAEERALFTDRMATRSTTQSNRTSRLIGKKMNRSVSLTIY

| fold change | Structure (SMILES) |
| --- | --- |
| 23.3 | O=[N+]([O-])c1cccc2[nH]c(CNc3nc(N4CCOCC4)nc4c3ncn4-c3ccsc3)nc12 |
| 12.9 | c1ccc2[nH]c(CNc3nc(N4CCOCC4)nc4c3ncn4-c3ccsc3)nc2c1 |
